In ChEMBL document CHEMBL2331542, “Synthesis and in vitro antibacterial activity of quinolone/naphthyridone derivatives containing 3-alkoxyimino-4-(methyl)aminopiperidine scaffolds” (2013):
≈ marks a conversion by molar mass, not a printed value.

tested on: Staphylococcus aureus; test: Antibacterial activity against methicillin-sensitive Staphylococcus aureus isolate 12-6; format: functional
Outline: (§1)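 MIC determined in vitro by a standard technique and defined as the lowest compound concentration giving complete inhibition of bacterial growth. The Gram-positive and Gram-negative panels were tested alongside gemifloxacin, levofloxacin and ciprofloxacin reference drugs.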

| SMILES | MIC [µg/mL] |
| --- | --- |
| CNC1CCN(c2c(F)cc3c(=O)c(C(=O)O)cn(C4CC4)c3c2F)C/C1=N\OC (stereo unspecified) | 0.03 (≈ 0.0714 µM) |

tested on: Escherichia coli; test: Antibacterial activity against Escherichia coli isolate 12-1; format: functional; outline: as §1

| SMILES | MIC [µg/mL] |
| --- | --- |
| CNC1CCN(c2c(F)cc3c(=O)c(C(=O)O)cn(C4CC4)c3c2F)C/C1=N\OC (stereo unspecified) | 2 (≈ 4.76 µM) |

tested on: Streptococcus pneumoniae; test: Antibacterial activity against Streptococcus pneumoniae isolate 12-5; format: functional; outline: as §1

| SMILES | MIC [µg/mL] |
| --- | --- |
| CNC1CCN(c2c(F)cc3c(=O)c(C(=O)O)cn(C4CC4)c3c2F)C/C1=N\OC (stereo unspecified) | 0.06 (≈ 0.143 µM) |

tested on: Escherichia coli; test: Antibacterial activity against Escherichia coli isolate 12-4; format: functional; outline: as §1

| SMILES | MIC [µg/mL] |
| --- | --- |
| CNC1CCN(c2c(F)cc3c(=O)c(C(=O)O)cn(C4CC4)c3c2F)C/C1=N\OC (stereo unspecified) | > 128 |

tested on: Klebsiella pneumoniae; test: Antibacterial activity against extended-spectrum beta-lactamase-producing Klebsiella pneumoniae isolate 12-2; format: functional; outline: as §1

| SMILES | MIC [µg/mL] |
| --- | --- |
| CNC1CCN(c2c(F)cc3c(=O)c(C(=O)O)cn(C4CC4)c3c2F)C/C1=N\OC (stereo unspecified) | 8 (≈ 19 µM) |

tested on: Staphylococcus epidermidis; test: Antibacterial activity against methicillin-sensitive Staphylococcus epidermidis isolate 12-2; format: functional; outline: as §1

| SMILES | MIC [µg/mL] |
| --- | --- |
| CNC1CCN(c2c(F)cc3c(=O)c(C(=O)O)cn(C4CC4)c3c2F)C/C1=N\OC (stereo unspecified) | 0.5 (≈ 1.19 µM) |

tested on: Staphylococcus aureus; test: Antibacterial activity against methicillin-resistant Staphylococcus aureus isolate 12-3; format: functional
Outline: (§2)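 MIC determined in vitro by standard techniques, defined as the lowest compound concentration giving complete inhibition of bacterial growth. Gemifloxacin, levofloxacin and ciprofloxacin were tested alongside as reference drugs.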

| SMILES | MIC [µg/mL] |
| --- | --- |
| CNC1CCN(c2c(F)cc3c(=O)c(C(=O)O)cn(C4CC4)c3c2F)C/C1=N\OC (stereo unspecified) | 0.06 (≈ 0.143 µM) |

tested on: Staphylococcus aureus; test: Antibacterial activity against methicillin-sensitive Staphylococcus aureus isolate 12-7; format: functional; outline: as §1

| SMILES | MIC [µg/mL] |
| --- | --- |
| CNC1CCN(c2c(F)cc3c(=O)c(C(=O)O)cn(C4CC4)c3c2F)C/C1=N\OC (stereo unspecified) | 0.06 (≈ 0.143 µM) |

tested on: Klebsiella pneumoniae; test: Antibacterial activity against extended-spectrum beta-lactamase-producing Klebsiella pneumoniae isolate 12-4; format: functional; outline: as §1

| SMILES | MIC [µg/mL] |
| --- | --- |
| CNC1CCN(c2c(F)cc3c(=O)c(C(=O)O)cn(C4CC4)c3c2F)C/C1=N\OC (stereo unspecified) | 0.5 (≈ 1.19 µM) |

tested on: Streptococcus pneumoniae; test: Antibacterial activity against Streptococcus pneumoniae isolate 12-2; format: functional; outline: as §1

| SMILES | MIC [µg/mL] |
| --- | --- |
| CNC1CCN(c2c(F)cc3c(=O)c(C(=O)O)cn(C4CC4)c3c2F)C/C1=N\OC (stereo unspecified) | 0.06 (≈ 0.143 µM) |

tested on: Staphylococcus aureus; test: Antibacterial activity against methicillin-resistant Staphylococcus aureus isolate 12-15; format: functional; outline: as §2

| SMILES | MIC [µg/mL] |
| --- | --- |
| CNC1CCN(c2c(F)cc3c(=O)c(C(=O)O)cn(C4CC4)c3c2F)C/C1=N\OC (stereo unspecified) | 0.06 (≈ 0.143 µM) |

tested on: Staphylococcus epidermidis; test: Antibacterial activity against methicillin-sensitive Staphylococcus epidermidis isolate 12-3; format: functional; outline: as §1

| SMILES | MIC [µg/mL] |
| --- | --- |
| CNC1CCN(c2c(F)cc3c(=O)c(C(=O)O)cn(C4CC4)c3c2F)C/C1=N\OC (stereo unspecified) | 0.25 (≈ 0.595 µM) |

tested on: Staphylococcus aureus; test: Antibacterial activity against methicillin-resistant Staphylococcus aureus isolate 12-13; format: functional; outline: as §2

| SMILES | MIC [µg/mL] |
| --- | --- |
| CNC1CCN(c2c(F)cc3c(=O)c(C(=O)O)cn(C4CC4)c3c2F)C/C1=N\OC (stereo unspecified) | 0.06 (≈ 0.143 µM) |

tested on: Klebsiella pneumoniae; test: Antibacterial activity against extended-spectrum beta-lactamase-producing Klebsiella pneumoniae isolate 12-1; format: functional; outline: as §1

| SMILES | MIC [µg/mL] |
| --- | --- |
| CNC1CCN(c2c(F)cc3c(=O)c(C(=O)O)cn(C4CC4)c3c2F)C/C1=N\OC (stereo unspecified) | 8 (≈ 19 µM) |

tested on: Staphylococcus epidermidis; test: Antibacterial activity against methicillin-sensitive Staphylococcus epidermidis isolate 12-1; format: functional; outline: as §1

| SMILES | MIC [µg/mL] |
| --- | --- |
| CNC1CCN(c2c(F)cc3c(=O)c(C(=O)O)cn(C4CC4)c3c2F)C/C1=N\OC (stereo unspecified) | 0.25 (≈ 0.595 µM) |

tested on: Staphylococcus aureus; test: Antibacterial activity against methicillin-sensitive Staphylococcus aureus isolate 12-10; format: functional; outline: as §1

| SMILES | MIC [µg/mL] |
| --- | --- |
| CNC1CCN(c2c(F)cc3c(=O)c(C(=O)O)cn(C4CC4)c3c2F)C/C1=N\OC (stereo unspecified) | 0.03 (≈ 0.0714 µM) |

tested on: Escherichia coli; test: Antibacterial activity against extended-spectrum beta-lactamase-producing Escherichia coli isolate 12-1; format: functional; outline: as §1

| SMILES | MIC [µg/mL] |
| --- | --- |
| CNC1CCN(c2c(F)cc3c(=O)c(C(=O)O)cn(C4CC4)c3c2F)C/C1=N\OC (stereo unspecified) | > 128 |

tested on: Escherichia coli; test: Antibacterial activity against Escherichia coli ATCC 25922; format: functional; outline: as §1

| SMILES | MIC [µg/mL] |
| --- | --- |
| CNC1CCN(c2c(F)cc3c(=O)c(C(=O)O)cn(C4CC4)c3c2F)C/C1=N\OC (stereo unspecified) | 0.03 (≈ 0.0714 µM) |

tested on: Staphylococcus epidermidis; test: Antibacterial activity against methicillin-resistant Staphylococcus epidermidis isolate 12-33; format: functional; outline: as §2

| SMILES | MIC [µg/mL] |
| --- | --- |
| CNC1CCN(c2c(F)cc3c(=O)c(C(=O)O)cn(C4CC4)c3c2F)C/C1=N\OC (stereo unspecified) | < 0.008 |

tested on: Escherichia coli; test: Antibacterial activity against extended-spectrum beta-lactamase-producing Escherichia coli isolate 12-2; format: functional; outline: as §1

| SMILES | MIC [µg/mL] |
| --- | --- |
| CNC1CCN(c2c(F)cc3c(=O)c(C(=O)O)cn(C4CC4)c3c2F)C/C1=N\OC (stereo unspecified) | > 128 |

tested on: Escherichia coli; test: Antibacterial activity against extended-spectrum beta-lactamase-producing Escherichia coli isolate 12-4; format: functional; outline: as §1

| SMILES | MIC [µg/mL] |
| --- | --- |
| CNC1CCN(c2c(F)cc3c(=O)c(C(=O)O)cn(C4CC4)c3c2F)C/C1=N\OC (stereo unspecified) | 128 (≈ 304 µM) |

tested on: Pseudomonas aeruginosa; test: Antibacterial activity against Pseudomonas aeruginosa isolate 12-2; format: functional; outline: as §1

| SMILES | MIC [µg/mL] |
| --- | --- |
| CNC1CCN(c2c(F)cc3c(=O)c(C(=O)O)cn(C4CC4)c3c2F)C/C1=N\OC (stereo unspecified) | 8 (≈ 19 µM) |

tested on: Klebsiella pneumoniae; test: Antibacterial activity against Klebsiella pneumoniae isolate 12-1; format: functional; outline: as §1

| SMILES | MIC [µg/mL] |
| --- | --- |
| CNC1CCN(c2c(F)cc3c(=O)c(C(=O)O)cn(C4CC4)c3c2F)C/C1=N\OC (stereo unspecified) | 0.5 (≈ 1.19 µM) |

tested on: Klebsiella pneumoniae; test: Antibacterial activity against Klebsiella pneumoniae isolate 12-2; format: functional; outline: as §1

| SMILES | MIC [µg/mL] |
| --- | --- |
| CNC1CCN(c2c(F)cc3c(=O)c(C(=O)O)cn(C4CC4)c3c2F)C/C1=N\OC (stereo unspecified) | 0.5 (≈ 1.19 µM) |

tested on: Klebsiella pneumoniae; test: Antibacterial activity against Klebsiella pneumoniae isolate 12-4; format: functional; outline: as §1

| SMILES | MIC [µg/mL] |
| --- | --- |
| CNC1CCN(c2c(F)cc3c(=O)c(C(=O)O)cn(C4CC4)c3c2F)C/C1=N\OC (stereo unspecified) | 0.5 (≈ 1.19 µM) |

tested on: Staphylococcus epidermidis; test: Antibacterial activity against methicillin-resistant Staphylococcus epidermidis isolate 12-35; format: functional; outline: as §2

| SMILES | MIC [µg/mL] |
| --- | --- |
| CNC1CCN(c2c(F)cc3c(=O)c(C(=O)O)cn(C4CC4)c3c2F)C/C1=N\OC (stereo unspecified) | 0.015 (≈ 0.0357 µM) |

tested on: Pseudomonas aeruginosa; test: Antibacterial activity against Pseudomonas aeruginosa isolate 12-1; format: functional; outline: as §1

| SMILES | MIC [µg/mL] |
| --- | --- |
| CNC1CCN(c2c(F)cc3c(=O)c(C(=O)O)cn(C4CC4)c3c2F)C/C1=N\OC (stereo unspecified) | 8 (≈ 19 µM) |

tested on: Staphylococcus epidermidis; test: Antibacterial activity against methicillin-resistant Staphylococcus epidermidis isolate 12-5; format: functional; outline: as §2

| SMILES | MIC [µg/mL] |
| --- | --- |
| CNC1CCN(c2c(F)cc3c(=O)c(C(=O)O)cn(C4CC4)c3c2F)C/C1=N\OC (stereo unspecified) | 0.015 (≈ 0.0357 µM) |

tested on: Escherichia coli; test: Antibacterial activity against Escherichia coli isolate 12-5; format: functional; outline: as §1

| SMILES | MIC [µg/mL] |
| --- | --- |
| CNC1CCN(c2c(F)cc3c(=O)c(C(=O)O)cn(C4CC4)c3c2F)C/C1=N\OC (stereo unspecified) | > 128 |

tested on: Pseudomonas aeruginosa; test: Antibacterial activity against Pseudomonas aeruginosa ATCC 27853; format: functional; outline: as §1

| SMILES | MIC [µg/mL] |
| --- | --- |
| CNC1CCN(c2c(F)cc3c(=O)c(C(=O)O)cn(C4CC4)c3c2F)C/C1=N\OC (stereo unspecified) | 4 (≈ 9.51 µM) |

tested on: Staphylococcus aureus; test: Antibacterial activity against Staphylococcus aureus […]; format: functional; outline: as §1

| SMILES | MIC [µg/mL] |
| --- | --- |
| CNC1CCN(c2c(F)cc3c(=O)c(C(=O)O)cn(C4CC4)c3c2F)C/C1=N\OC (stereo unspecified) | 0.25 (≈ 0.595 µM) |
